According to ChEMBL document CHEMBL5029150, “Controlling Intramolecular Interactions in the Design of Selective, High-Affinity Ligands for the CREBBP Bromodomain” (J Med Chem, 2021):
The source made the active and inactive calls. The rule behind the calls is not given here.

Tests used:
[1] = target: Transcription initiation factor TFIID subunit 1 (Homo sapiens) (UniProt P21675); experiment: Binding affinity to human TAF1 bromo domain 2 assessed as dissociation constant up to 1 uM by BROMOscan assay; details: dose microM <=1
Outline: (§1)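 BROMOscan competition binding panel of 12 phylogenetically diverse bromodomains, including the CREBBP and EP300 bromodomains.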

[2] = target: T1, CREB-binding protein/Histone acetyltransferase p300 (Homo sapiens) (UniProt Q09472+Q92793); experiment: Inhibition of CREBBP/EP300 in human HCT-116 cells assessed as reduction in c-Myc mRNA expression at 10 uM by Q-PCR analysis; format: cell-based
T1 sequence (Q09472 whole entry, looked up): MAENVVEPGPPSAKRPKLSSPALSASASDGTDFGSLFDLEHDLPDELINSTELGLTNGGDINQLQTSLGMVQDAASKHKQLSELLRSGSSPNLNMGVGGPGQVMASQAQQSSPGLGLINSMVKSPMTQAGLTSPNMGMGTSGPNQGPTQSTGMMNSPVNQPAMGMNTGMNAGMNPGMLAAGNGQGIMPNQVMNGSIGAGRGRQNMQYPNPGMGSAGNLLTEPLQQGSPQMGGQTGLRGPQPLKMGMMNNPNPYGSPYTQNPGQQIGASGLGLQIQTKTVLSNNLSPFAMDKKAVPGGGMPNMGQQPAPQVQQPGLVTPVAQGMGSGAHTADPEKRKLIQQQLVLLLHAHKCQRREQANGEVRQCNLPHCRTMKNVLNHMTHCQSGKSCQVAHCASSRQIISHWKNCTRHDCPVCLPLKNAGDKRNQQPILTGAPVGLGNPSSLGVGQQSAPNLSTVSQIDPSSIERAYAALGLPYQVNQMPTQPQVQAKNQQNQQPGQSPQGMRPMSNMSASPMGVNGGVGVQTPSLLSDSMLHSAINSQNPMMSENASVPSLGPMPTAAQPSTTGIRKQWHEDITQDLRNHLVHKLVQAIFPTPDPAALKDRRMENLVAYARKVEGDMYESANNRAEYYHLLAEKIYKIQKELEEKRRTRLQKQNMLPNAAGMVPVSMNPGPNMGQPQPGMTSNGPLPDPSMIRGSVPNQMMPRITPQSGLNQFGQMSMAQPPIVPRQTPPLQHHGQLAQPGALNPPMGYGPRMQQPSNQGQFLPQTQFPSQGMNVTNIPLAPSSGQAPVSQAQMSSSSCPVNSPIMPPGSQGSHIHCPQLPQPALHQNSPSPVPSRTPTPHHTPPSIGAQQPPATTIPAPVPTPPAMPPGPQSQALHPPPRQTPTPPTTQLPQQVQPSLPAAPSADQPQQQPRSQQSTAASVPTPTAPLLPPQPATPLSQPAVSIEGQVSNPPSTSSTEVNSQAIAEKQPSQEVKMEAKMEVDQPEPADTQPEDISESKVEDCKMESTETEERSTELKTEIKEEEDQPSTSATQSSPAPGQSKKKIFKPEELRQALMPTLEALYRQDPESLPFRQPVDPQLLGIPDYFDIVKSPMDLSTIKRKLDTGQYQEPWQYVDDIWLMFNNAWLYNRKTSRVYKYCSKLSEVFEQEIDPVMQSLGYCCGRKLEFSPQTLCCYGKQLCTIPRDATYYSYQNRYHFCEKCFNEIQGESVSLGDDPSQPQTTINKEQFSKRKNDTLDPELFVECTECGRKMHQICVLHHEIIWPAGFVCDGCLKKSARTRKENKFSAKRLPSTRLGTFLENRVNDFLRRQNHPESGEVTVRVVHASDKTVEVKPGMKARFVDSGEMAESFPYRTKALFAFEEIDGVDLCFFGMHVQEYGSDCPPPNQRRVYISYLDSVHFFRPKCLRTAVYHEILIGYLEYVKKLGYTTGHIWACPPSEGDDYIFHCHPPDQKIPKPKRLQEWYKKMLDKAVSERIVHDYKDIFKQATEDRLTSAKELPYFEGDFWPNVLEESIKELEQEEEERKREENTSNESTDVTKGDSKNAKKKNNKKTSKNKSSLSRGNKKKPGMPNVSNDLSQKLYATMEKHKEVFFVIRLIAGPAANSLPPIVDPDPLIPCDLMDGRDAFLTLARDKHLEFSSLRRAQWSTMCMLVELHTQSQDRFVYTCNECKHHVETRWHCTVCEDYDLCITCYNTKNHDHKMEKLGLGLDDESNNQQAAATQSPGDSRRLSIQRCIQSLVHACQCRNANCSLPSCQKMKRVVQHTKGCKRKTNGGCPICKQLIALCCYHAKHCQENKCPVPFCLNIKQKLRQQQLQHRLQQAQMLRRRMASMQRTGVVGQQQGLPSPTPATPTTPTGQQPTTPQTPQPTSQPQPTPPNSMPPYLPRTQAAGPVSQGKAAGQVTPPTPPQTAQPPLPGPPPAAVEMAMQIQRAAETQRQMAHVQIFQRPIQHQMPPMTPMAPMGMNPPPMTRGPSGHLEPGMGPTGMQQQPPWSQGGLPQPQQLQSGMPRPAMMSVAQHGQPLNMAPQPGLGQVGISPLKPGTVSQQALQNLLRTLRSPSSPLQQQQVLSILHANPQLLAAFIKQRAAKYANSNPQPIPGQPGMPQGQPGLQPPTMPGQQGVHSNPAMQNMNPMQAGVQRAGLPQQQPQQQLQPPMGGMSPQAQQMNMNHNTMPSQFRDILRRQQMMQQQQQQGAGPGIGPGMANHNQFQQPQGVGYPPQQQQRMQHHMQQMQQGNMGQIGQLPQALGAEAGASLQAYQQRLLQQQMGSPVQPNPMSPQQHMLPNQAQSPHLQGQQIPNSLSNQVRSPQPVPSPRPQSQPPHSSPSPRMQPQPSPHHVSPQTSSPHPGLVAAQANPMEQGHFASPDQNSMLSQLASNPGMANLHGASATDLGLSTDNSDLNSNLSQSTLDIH
T1 sequence (Q92793 whole entry, looked up): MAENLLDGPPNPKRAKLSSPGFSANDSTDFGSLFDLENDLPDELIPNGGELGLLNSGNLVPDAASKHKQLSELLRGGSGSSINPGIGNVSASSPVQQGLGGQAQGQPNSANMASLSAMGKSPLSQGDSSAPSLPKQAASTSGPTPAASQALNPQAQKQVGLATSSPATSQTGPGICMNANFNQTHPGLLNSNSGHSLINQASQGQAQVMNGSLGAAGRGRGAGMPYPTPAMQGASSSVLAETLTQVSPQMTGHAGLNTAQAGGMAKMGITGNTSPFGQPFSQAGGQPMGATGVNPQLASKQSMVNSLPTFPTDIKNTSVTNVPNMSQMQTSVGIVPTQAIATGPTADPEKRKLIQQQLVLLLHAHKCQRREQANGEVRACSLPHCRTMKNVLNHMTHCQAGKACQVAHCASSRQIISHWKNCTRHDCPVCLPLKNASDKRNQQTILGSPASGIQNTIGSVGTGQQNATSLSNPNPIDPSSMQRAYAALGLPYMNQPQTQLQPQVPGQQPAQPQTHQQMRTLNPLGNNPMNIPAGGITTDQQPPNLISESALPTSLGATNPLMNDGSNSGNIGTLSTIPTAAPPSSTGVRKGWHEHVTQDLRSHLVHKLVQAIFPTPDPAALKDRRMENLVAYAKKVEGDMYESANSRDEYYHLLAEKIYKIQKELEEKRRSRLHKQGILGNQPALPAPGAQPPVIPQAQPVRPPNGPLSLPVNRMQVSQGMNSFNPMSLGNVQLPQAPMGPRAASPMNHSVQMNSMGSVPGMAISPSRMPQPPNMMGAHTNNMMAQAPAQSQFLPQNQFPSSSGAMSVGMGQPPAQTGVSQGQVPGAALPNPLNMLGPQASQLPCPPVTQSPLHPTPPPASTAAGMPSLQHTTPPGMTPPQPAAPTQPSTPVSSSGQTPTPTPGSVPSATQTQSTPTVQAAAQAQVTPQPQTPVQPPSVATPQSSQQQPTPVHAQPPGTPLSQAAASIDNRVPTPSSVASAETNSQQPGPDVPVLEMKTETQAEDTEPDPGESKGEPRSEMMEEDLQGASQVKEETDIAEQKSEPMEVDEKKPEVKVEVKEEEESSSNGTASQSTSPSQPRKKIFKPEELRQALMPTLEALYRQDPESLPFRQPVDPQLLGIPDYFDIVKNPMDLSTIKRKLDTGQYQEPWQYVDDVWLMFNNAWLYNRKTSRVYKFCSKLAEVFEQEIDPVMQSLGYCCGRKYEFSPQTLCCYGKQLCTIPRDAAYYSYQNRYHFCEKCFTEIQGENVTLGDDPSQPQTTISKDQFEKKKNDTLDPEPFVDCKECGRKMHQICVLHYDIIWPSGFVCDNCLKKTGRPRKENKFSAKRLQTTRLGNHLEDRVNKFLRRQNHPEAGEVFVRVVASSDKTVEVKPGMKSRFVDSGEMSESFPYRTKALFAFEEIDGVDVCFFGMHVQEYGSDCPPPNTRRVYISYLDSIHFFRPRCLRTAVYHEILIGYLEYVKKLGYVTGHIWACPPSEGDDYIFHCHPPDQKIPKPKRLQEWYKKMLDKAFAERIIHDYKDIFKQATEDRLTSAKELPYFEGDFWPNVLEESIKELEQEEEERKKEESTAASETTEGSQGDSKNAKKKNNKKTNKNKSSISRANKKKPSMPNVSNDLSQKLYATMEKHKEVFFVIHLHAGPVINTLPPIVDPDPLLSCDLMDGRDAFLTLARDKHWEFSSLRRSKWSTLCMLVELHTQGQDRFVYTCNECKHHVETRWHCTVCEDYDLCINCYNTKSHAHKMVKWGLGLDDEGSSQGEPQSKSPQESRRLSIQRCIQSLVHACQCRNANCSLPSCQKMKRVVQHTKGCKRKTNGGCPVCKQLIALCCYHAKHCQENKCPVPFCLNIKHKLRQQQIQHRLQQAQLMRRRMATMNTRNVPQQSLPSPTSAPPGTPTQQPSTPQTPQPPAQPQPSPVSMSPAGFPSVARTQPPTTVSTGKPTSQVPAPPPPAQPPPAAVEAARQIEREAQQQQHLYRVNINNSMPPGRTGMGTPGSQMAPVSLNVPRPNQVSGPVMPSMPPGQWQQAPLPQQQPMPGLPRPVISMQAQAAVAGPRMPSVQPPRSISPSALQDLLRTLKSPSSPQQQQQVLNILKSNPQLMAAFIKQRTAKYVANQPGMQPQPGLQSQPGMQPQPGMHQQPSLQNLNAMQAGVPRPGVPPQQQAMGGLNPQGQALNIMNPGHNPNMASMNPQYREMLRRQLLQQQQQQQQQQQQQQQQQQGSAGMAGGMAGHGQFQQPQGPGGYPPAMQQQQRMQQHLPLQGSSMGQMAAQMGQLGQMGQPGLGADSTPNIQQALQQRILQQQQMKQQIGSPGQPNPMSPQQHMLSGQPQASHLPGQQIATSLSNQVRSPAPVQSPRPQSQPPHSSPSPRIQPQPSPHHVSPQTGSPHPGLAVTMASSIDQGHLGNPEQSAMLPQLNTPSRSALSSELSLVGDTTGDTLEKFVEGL

[3] = target: T2, Bromodomain-containing protein 7 (Homo sapiens) (UniProt Q9NPI1); experiment: Binding affinity to human BRD7 assessed as dissociation constant up to 1 uM by BROMOscan assay; details: dose microM <=1; outline: as §1
T2 sequence (whole entry): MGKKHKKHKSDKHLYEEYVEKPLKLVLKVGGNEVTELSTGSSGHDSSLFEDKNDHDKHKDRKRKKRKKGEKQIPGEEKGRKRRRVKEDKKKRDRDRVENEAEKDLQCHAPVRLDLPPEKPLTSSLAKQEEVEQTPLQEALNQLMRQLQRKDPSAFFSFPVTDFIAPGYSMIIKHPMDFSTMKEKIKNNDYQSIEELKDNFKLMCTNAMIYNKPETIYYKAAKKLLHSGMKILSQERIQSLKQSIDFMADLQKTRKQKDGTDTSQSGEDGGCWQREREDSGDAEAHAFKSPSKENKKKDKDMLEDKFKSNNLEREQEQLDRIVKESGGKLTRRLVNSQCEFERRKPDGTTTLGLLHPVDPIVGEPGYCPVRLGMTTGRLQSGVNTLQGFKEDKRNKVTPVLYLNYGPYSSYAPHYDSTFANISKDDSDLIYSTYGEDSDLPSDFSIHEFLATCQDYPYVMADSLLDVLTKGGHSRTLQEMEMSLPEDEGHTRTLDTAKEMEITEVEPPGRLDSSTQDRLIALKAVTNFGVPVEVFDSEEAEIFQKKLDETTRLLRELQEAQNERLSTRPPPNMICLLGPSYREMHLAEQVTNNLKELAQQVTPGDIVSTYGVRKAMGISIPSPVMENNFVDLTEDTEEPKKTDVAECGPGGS

[4] = target: Bromodomain-containing protein 4 (Homo sapiens, UniProt O60885); experiment: Binding affinity to human BRD4 bromodomain 1 assessed as dissociation constant up to 1 uM by BROMOscan assay; details: dose microM <=1; outline: as §1
[5] = target: SWI/SNF-related matrix-associated actin-dependent regulator of chromatin subfamily A member 4 (Homo sapiens) (UniProt P51532); experiment: Binding affinity to human SMARCA4 assessed as dissociation constant up to 1 uM by BROMOscan assay; details: dose microM <=1; outline: as §1
[6] = target: T1, CREB-binding protein/Histone acetyltransferase p300 (Homo sapiens); experiment: Inhibition of CREBBP/EP300 in human HCT-116 cells assessed as reduction in H3K18Ac at 10 uM for 6 hrs by Western blot analysis; format: cell-based
Outline: (§2)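 HCT116 human colorectal cancer cells were exposed to ligand at 10 μM for 6, 16 or 24 h. c-Myc, H3K18Ac and H3K27Ac levels were read by western blot, with acetylation marks expressed relative to the t = 0 level.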

[7] = target: T1, CREB-binding protein/Histone acetyltransferase p300 (Homo sapiens); experiment: Inhibition of CREBBP/EP300 in human HCT-116 cells assessed as reduction in c-Myc protein expression at 10 uM for 6 hrs by Western blot analysis; format: cell-based; outline: as §2
[8] = target: Histone acetyltransferase KAT2B (Homo sapiens) (UniProt Q92831); experiment: Binding affinity to human PCAF assessed as dissociation constant up to 1 uM by BROMOscan assay; details: dose microM <=1; outline: as §1
[9] = target: T3, ATPase family AAA domain-containing protein 2B (Homo sapiens) (UniProt Q9ULI0); experiment: Binding affinity to human ATAD2B assessed as dissociation constant up to 1 uM by BROMOscan assay; details: dose microM <=1; outline: as §1
T3 sequence (whole entry): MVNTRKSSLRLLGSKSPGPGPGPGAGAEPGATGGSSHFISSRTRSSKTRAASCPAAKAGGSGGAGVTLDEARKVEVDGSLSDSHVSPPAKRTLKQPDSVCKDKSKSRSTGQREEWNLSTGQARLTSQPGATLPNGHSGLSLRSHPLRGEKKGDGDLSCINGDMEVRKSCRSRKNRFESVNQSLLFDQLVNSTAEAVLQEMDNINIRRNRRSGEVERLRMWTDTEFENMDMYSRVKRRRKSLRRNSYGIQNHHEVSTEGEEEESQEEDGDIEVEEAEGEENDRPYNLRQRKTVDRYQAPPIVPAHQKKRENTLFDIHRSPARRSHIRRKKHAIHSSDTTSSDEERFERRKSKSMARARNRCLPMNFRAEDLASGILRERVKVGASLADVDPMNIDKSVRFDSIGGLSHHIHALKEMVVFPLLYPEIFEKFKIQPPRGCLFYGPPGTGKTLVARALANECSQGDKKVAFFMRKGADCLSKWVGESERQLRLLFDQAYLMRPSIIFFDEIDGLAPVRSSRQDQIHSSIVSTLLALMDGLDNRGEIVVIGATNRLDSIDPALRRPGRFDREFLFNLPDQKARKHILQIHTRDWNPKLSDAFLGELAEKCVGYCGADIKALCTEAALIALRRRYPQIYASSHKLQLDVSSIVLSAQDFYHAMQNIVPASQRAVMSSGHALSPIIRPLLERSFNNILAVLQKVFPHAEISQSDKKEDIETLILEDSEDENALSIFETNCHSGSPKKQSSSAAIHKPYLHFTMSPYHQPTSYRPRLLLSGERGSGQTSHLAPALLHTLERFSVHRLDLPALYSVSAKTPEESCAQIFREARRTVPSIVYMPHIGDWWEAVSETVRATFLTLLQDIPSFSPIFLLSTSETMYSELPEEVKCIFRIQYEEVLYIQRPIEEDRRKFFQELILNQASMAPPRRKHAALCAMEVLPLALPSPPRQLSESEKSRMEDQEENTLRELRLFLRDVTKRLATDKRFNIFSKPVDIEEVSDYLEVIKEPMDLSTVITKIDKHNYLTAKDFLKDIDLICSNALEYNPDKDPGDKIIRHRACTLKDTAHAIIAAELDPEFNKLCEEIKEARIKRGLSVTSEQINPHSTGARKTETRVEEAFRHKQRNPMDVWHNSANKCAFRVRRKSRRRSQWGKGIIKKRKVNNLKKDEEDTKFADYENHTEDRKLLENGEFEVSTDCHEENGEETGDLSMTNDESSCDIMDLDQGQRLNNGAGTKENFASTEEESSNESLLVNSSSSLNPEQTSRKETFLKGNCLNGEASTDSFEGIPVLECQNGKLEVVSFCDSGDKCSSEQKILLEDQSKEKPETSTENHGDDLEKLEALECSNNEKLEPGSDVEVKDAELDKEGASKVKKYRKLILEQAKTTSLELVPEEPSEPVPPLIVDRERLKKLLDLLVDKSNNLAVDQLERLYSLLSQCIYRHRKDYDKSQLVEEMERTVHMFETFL

[10] = target: CREB-binding protein (Homo sapiens, UniProt Q92793); experiment: Binding affinity to human CREBBP bromodomain expressed in Escherichia coli BL21 (DE3)-RIL assessed as dissociation constant by ITC assay
Sequence of CREB-binding protein (Q92793 whole entry): as the sequence (Q92793 whole entry, looked up) above

| Activity [1] | inhibition [2] | Activity [3] | Activity [4] | Activity [5] | inhibition [6] | inhibition [7] | Activity [8] | Activity [9] | Kd [10] | SMILES |
| --- | --- | --- | --- | --- | --- | --- | --- | --- | --- | --- |
| inactive | Active | inactive | inactive | inactive | 70% | Active | inactive | inactive | – | COc1ccc2c(c1)N(CCC/C=C/c1cccc3c1N[C@H](C)CC(=O)N3)CCC2 |
| inactive | – | inactive | inactive | inactive | – | – | inactive | inactive | Not Active | COc1ccc2c(c1)N(CCC/C=C/c1cccc3c1N[C@@H](C)CC(=O)N3)CCC2 |
